Screening data (PubChem)
EBV gp42 block: blocks Epstein-Barr virus glycoprotein 42 binding; Q1HVG2; Fluorescence polarization binding assay, mP read-out; inhibition, % (tested at 21.74 µM); actives 0.42% (n = 220,000); AID 1085; in the data active = inhibition above about 50%
GLD-1 TGE inh: GLD-1-TGE RNA interaction inhibition (C. elegans); purified GLD-1 + fluorescein TGE RNA, fluorescence polarization; AID 2280; actives 0.44% (n = 320,000); Q17339; inhibition, % at 5.96 µM;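 active = percent inhibition above a per-plate cutoff, the plate mean of test compounds plus 3 SD, cut at about 30% in these data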
Target sequence (Q17339 whole entry, looked up): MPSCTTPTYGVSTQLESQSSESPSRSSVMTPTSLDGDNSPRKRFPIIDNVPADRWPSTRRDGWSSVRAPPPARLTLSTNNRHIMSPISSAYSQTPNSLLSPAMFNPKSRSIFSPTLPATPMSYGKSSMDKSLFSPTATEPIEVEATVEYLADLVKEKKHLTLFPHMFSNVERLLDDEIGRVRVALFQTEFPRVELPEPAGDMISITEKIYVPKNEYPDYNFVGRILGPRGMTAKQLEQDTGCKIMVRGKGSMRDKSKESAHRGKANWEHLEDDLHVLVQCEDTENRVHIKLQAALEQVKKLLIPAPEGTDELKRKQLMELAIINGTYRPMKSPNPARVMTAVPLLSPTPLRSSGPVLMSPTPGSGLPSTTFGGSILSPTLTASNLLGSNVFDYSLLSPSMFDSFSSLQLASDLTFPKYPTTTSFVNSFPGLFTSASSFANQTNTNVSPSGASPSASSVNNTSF
MEX-5 binding: C. elegans MEX-5 TCR-2 RNA binding activity; activity score (negative = inhibition of binding), % at 10 µM; AID 1832; MEX-5/FITC-TCR2 RNA binding, fluorescence polarization; stronger effect = lower value; actives 0.38% (n = 300,000); Q9XUB2;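 active = inhibition past about -25% in most replicates, and total fluorescence under double the plate's negative control median, limit read from the data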
Bcl-xL primary: Bcl-xL (human) inhibition; inhibition, % at 10.9 µM; AID 2129; actives 0.7% (n = 320,000); Q07817; GST-Bcl-xL / FITC-Bim BH3 peptide fluorescence polarization;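 active = inhibition above the mean of all tested compounds plus 3 SD, cutoff set per campaign, cut at about 30% in these data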;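 also: inhibitors lower millipolarization by displacing the labeled peptide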
Target sequence (Q07817 whole entry, looked up): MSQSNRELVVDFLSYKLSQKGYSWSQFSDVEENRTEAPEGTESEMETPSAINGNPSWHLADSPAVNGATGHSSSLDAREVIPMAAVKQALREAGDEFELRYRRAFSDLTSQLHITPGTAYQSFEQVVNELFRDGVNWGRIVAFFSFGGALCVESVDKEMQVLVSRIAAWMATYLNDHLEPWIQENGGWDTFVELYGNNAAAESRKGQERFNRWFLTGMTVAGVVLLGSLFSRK
IMP-1 inhibitor: blocks Pseudomonas aeruginosa IMP-1 metallo-beta-lactamase; inhibition, % at 5.6 µM; AID 1556; actives 0.45% (n = 290,000); purified IMP-1, nitrocefin hydrolysis, epi-absorbance fluorescence;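 active = inhibition above the mean plus 3 SD of all compounds in the same screening run, cut at about 4.5% in these data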
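System: Purified recombinant IMP-1 metallo-beta-lactamase enzyme | Measured by: Fluorescence quenching readout, ex 480/em 530 nm | Replication: Singlicate | Incubation: 15 min preincubation plus 25 min reaction at 25 °C | Evaluation: Percent inhibition from optical density relative to buffer-blank wells | Benchmarks: DMSO with and without IMP-1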
VIM-2 inhibitor: blocks Pseudomonas aeruginosa VIM-2 metallo-beta-lactamase | purified VIM-2, nitrocefin hydrolysis, epi-absorbance fluorescence | inhibition, % at 5.6 µM | actives 0.89% (n = 290,000) | AID 1527;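 active = inhibition above the mean of all tested compounds plus 3 SD, cutoff set per screening run, cut at about 7.5% in these data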;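 also: red hydrolysis product quenches plate fluorescence so inhibitors raise well fluorescence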
Each line names hits and unclear results; the compound was inactive in the other large screens. Shown are actives, neighbours in structure and some others; about 2.2% of the full set was active somewhere.

CC1(C)CC(=O)C2=C(C1)N(c1cccc(O)c1)C1=C(C2)C(=O)CC(C)(C)C1	GLD-1 TGE inh 40.2, Bcl-xL primary 81.1
COc1cc(NC(=S)N2CCN(CCO)CC2)cc(OC)c1	Bcl-xL primary 73.2 (no result: EBV gp42 block)
Cc1ccccc1OC1C(=O)N(CC2CCCO2)C1c1ccc2c(c1)OCO2 (stereo not drawn)	Bcl-xL primary 100
O=C1C(Cl)=C(Nc2ccccc2O)C(=O)N1c1ccccc1	MEX-5 binding -31, VIM-2 inhibitor 9.3
Cc1[nH]c2ccccc2c1/C=C/C(=O)c1ccncc1	VIM-2 inhibitor 8.5
CS(=O)(=O)Nc1ccc(C(=O)NCCSCc2ccccc2)cc1	none
Cc1ccc(-n2nc(C)c(C(=O)Nc3cccc(C(=O)NC4CC4)c3)n2)c(C)c1	none (no result: EBV gp42 block, MEX-5 binding, IMP-1 inhibitor, VIM-2 inhibitor)
Cc1ccc(C)n1-c1cc(S(=O)(=O)N2CCOCC2)ccc1N1CCCC1	EBV gp42 block 96
Cc1cc(C)nc(-n2nc(C)cc2NC(=O)C(C)C)n1	none
COc1ccc(C2=NS(=O)(=O)N(C)C(C(=O)N3CCOCC3)=C2)cc1OC	none (no result: EBV gp42 block)
COc1cccc(NC(=O)COC(=O)c2ccccc2C(=O)N2CCN(c3ccccc3)CC2)c1	GLD-1 TGE inh 44, Bcl-xL primary 49
Cc1ccsc1C1NC(=O)c2c(sc3c2CCN(C)C3)N1 (stereo not drawn)	Bcl-xL primary 37
Cc1c(Cl)cnc(NC(=O)COC(=O)c2ccc3c(c2)OCO3)c1Cl	none
Cn1cccc1C(=O)N/N=C/c1c(Cl)cccc1Cl	none (no result: EBV gp42 block)
CCOC(=O)c1c(C)n(C)c2ccc(OCC(O)CN3CCC(C)CC3)cc12 (stereo not drawn)	VIM-2 inhibitor 7.9
CCN1CCCC1CNC(=O)c1cc2c(C)nc3ccccc3c2o1 (stereo not drawn)	VIM-2 inhibitor 8.2 (no result: EBV gp42 block)
Cc1ccc(C(=O)NCCN(C)C)cc1C	IMP-1 inhibitor 5.4
Cc1ccc(/C=C2/NC(=O)N(Cc3ccc(Br)cc3)C2=O)o1	none
CC(C)(C)OC(=O)N[C@@H](Cc1ccccc1)C(=O)N1CCC(C(=O)NCC(=O)O)CC1	none (no result: EBV gp42 block)
CCc1ccc(C(O)(CC(C)C)C(CN2CCOCC2)c2ccccc2)cc1 (stereo not drawn)	none (no result: EBV gp42 block, GLD-1 TGE inh, Bcl-xL primary)
CCN1CCN(Cc2nnc(-c3ccc(C)cc3)o2)CC1	none (no result: EBV gp42 block)
O=C(NCCCN1CCCC1=O)c1ccccc1OCc1ccc(Cl)cc1Cl	none (no result: EBV gp42 block, MEX-5 binding, Bcl-xL primary, IMP-1 inhibitor, VIM-2 inhibitor)
COc1ccccc1C(=O)N=Nc1c(O)[nH]c2ccc([N+](=O)[O-])cc12	none (no result: GLD-1 TGE inh, MEX-5 binding, Bcl-xL primary)
CCN(CC)c1ncnc2c1sc1nc(N3CCOCC3)c3c(c12)CCC3	IMP-1 inhibitor 7.0 (no result: GLD-1 TGE inh, MEX-5 binding, Bcl-xL primary)
Cc1c(Cl)cnc(NC(=O)COC(=O)[C@H](C)NC(=O)c2ccccc2)c1Cl	Bcl-xL primary 32 (no result: EBV gp42 block, MEX-5 binding, IMP-1 inhibitor, VIM-2 inhibitor)
Cc1cc(=O)n2[nH]c(=O)c(N=Nc3ccccc3)c2[nH]1	MEX-5 binding -82
CSc1nc(Cl)c(Cc2ccc(OC(C)C)cc2)c(N2CCOCC2)n1	none
CCCc1[nH][nH]c(=O)c1C(c1ccc(Br)cc1)C(C#N)C#N (stereo not drawn)	VIM-2 inhibitor 8.8
CCOC(=O)c1ccccc1NC(=O)N1CCn2c(C)ccc2C1CC (stereo not drawn)	GLD-1 TGE inh 33, Bcl-xL primary 62
O=C(COc1ccc(F)cc1)NCCCn1ccnc1	none (no result: EBV gp42 block, GLD-1 TGE inh, Bcl-xL primary)
O=C(O)c1ccc2cccnc2n1	none
CC(C)c1cc(Nc2cccc(O)c2)cc(C(C)C)c1O	GLD-1 TGE inh 148.2, Bcl-xL primary 139.9 (no result: EBV gp42 block)
CC1(C)Cc2c(c(N3CCOCC3)nc3sc4c(NN)ncnc4c23)CS1	IMP-1 inhibitor 12
CCOC(=O)C1(Cc2cccc(Cl)c2)CCCN(C(=O)c2ccc(COC)s2)C1 (stereo not drawn)	none (no result: EBV gp42 block)
O=C1c2ccc3c4c(ccc(c24)C(=O)N1c1cccc(O)c1)C(=O)N(c1cccc(O)c1)C3=O	none
CC(C)OC(=O)C1=C2SCC(=O)N2C(N)=C(C#N)C1	Bcl-xL primary 37
O=C(COc1cc2oc(=O)c3c(c2cc1Cl)CCCC3)NCc1cccnc1	none (no result: EBV gp42 block)
O=C(NC1=NCCS1)c1cc(-c2ccc(F)cc2)nc2ccccc12	none
O=C(CSC(=S)N1CCCC1)NCC(=O)Nc1ccccc1Br	none (no result: EBV gp42 block, IMP-1 inhibitor, VIM-2 inhibitor)
CCCc1[nH]nc2c1C(c1ccc(OCCN3CCOCC3)c(OCC)c1)C(C#N)=C(N)O2 (stereo not drawn)	VIM-2 inhibitor 8.7
O=C(O)c1ccc2nc(-c3ccccc3)sc2c1	none
COc1ccc(C2CC(=O)C(C=NCCCO)=C(O)C2)cc1 (stereo not drawn)	MEX-5 binding -27, Bcl-xL primary 64 (no result: EBV gp42 block)
CCc1nn(CC(=O)NCCN2CCOCC2)c(=O)c2cc3c(OC)cccc3n12	VIM-2 inhibitor 8.8 (no result: EBV gp42 block)
CCOC(=O)/C(=C/c1ccc(N2CCC(c3ccccc3)=N2)cc1)C(C)=O	EBV gp42 block 156, MEX-5 binding -33 (no result: GLD-1 TGE inh, Bcl-xL primary)
CCc1c(C)c2cc(Cl)c(O)c(CN(CC)CC)c2oc1=O	IMP-1 inhibitor 8.8
CCCc1cc(=O)n(-c2nc3ccccc3s2)[nH]1	EBV gp42 block 69 (no result: MEX-5 binding)
Cc1cc(F)ccc1S(=O)(=O)N1CCCOC1CNC(=O)C(=O)NCc1ccc2c(c1)OCO2 (stereo not drawn)	none (no result: EBV gp42 block)
CCCCn1c2ccc(F)cc2c2nnc(SCCN3CCCCC3)nc21	VIM-2 inhibitor 8.4 (no result: EBV gp42 block, GLD-1 TGE inh, Bcl-xL primary)
CN(Cc1ccccc1)C(=O)C1CCN(S(=O)(=O)c2ccc3nc4c(c(C(=O)O)c3c2)CCCC4)CC1	IMP-1 inhibitor 5.5 (no result: EBV gp42 block)
O=C(NCc1ccco1)c1cccc2c1C(=O)c1ccc(N3CCCC3)cc1S2(=O)=O	GLD-1 TGE inh 31 (no result: EBV gp42 block, MEX-5 binding, Bcl-xL primary, IMP-1 inhibitor, VIM-2 inhibitor)
O=C1CCC(C(=O)Nc2cccc(S(=O)(=O)Nc3ccccc3F)c2)=NN1	none (no result: EBV gp42 block, MEX-5 binding, Bcl-xL primary, IMP-1 inhibitor, VIM-2 inhibitor)
Clc1cccc(-c2ccc(CNCc3ccccn3)o2)c1	VIM-2 inhibitor 11 (no result: EBV gp42 block)
COc1ccc2cc1Oc1ccc(cc1)CC1c3c(cc(OC)c4c3Oc3cc5c(cc3O4)CCNC5C2)CCN1C (stereo not drawn)	IMP-1 inhibitor 4.6
O=C(O)C1=C(C(=O)Nc2cccc(C(F)(F)F)c2)CCCC1	IMP-1 inhibitor 18
O=C(Oc1ccc(C(=S)N2CCC(O)CC2)cc1)c1ccc(Cl)cc1	Bcl-xL primary 99.9
Brc1ccccc1OCCCCn1cnc2ccccc21	none
O=C(O)c1ccc(Cl)c(S(=O)(=O)Nc2ccccc2Cc2ccccc2)c1	none (no result: EBV gp42 block)
Cc1ccc2oc(=O)c(/C=C(\O)c3ccccc3)nc2c1	EBV gp42 block 59.2
Nc1cc(Nc2ccc(Br)cc2)nc(N)n1	Bcl-xL primary 53
CCCSCCCNC(=O)Cn1nc(CC)n2c(cc3c(OC)cccc32)c1=O	IMP-1 inhibitor 9.1 (no result: EBV gp42 block)
COCCN(C(=O)CSc1nnc(-c2ccccc2F)o1)c1c(N)n(CC(C)C)c(=O)[nH]c1=O	none (no result: EBV gp42 block, IMP-1 inhibitor, VIM-2 inhibitor)
O=C1c2cccc3c(N4CCCCC4)ccc(c23)C(=O)N1c1ccc(O)cc1	GLD-1 TGE inh 36.4, MEX-5 binding inconclusive, Bcl-xL primary 54.1
